# Measurements taken from ChEMBL document CHEMBL5058577, “EUbOPEN Chemogenomics Library 2 (Multiplex)” (2022).
# System: Fibroblast
# Assay: Multiplex assay against human fibroblast
# Type: toxicity, cell-based
# Procedure, shortened: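 Imaging took place on a CQ1 microscope at 37°C and 5% CO2 once compound had been added to live cells stained at seeding with Hoechst33342, BioTracker Green Microtubule Cytoskeleton Dye, MitoTracker Red and Annexin V Alexa Fluor 680. CellPathfinder machine-learning gating classed cells as Hoechst high-intensity objects or normal cells, classed normal cells as having healthy, pyknosed or fragmented nuclei, and classed pyknosed cells as mitotic or apoptotic. Tubulin, mitochondrial-mass and membrane-permeability phenotypes are per cents of the healthy-nucleus cells.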
# [1] = 12 h, 1 µM, compound concentration 1 uM, replicate 1
# [2] = 12 h, 1 µM, compound concentration 1 uM, replicate 2
# [3] = 12 h, 10 µM, compound concentration 10 uM, replicate 1
# [4] = 12 h, 10 µM, compound concentration 10 uM, replicate 2
# [5] = 24 h, 1 µM, compound concentration 1 uM, replicate 1
# [6] = 24 h, 1 µM, compound concentration 1 uM, replicate 2
# [7] = 24 h, 10 µM, compound concentration 10 uM, replicate 1
# [8] = 24 h, 10 µM, compound concentration 10 uM, replicate 2
# [9] = 48 h, 1 µM, compound concentration 1 uM, replicate 1
# [10] = 48 h, 1 µM, compound concentration 1 uM, replicate 2
# [11] = 48 h, 10 µM, compound concentration 10 uM, replicate 1
# [12] = 48 h, 10 µM, compound concentration 10 uM, replicate 2
structure (smiles),measurement,setting,value
CC(=O)NCCc1c(Cc2ccccc2)[nH]c2ccccc12 [LUZINDOLE],Population Apoptotic (%),[1],41%
same,Population Fragmented Nuclei (%),[1],15%
same,Population Healthy Nuclei (%),[1],65%
same,Population Hoechst High Intensity Objects (%),[1],1%
same,Population Membrane Permeable-Phenotype (%),[1],2%
same,Population Mitochondria Different-Phenotype (%),[1],7%
same,Population Mitotic Cells (%),[1],58%
same,Population Normal (%),[1],98%
same,Population Pyknosed Nuclei (%),[1],18%
same,Population Tubulin-Different-Phenotype (%),[1],30%
same,Total Cell Count,[1],129
same,Population Apoptotic (%),[2],40%
same,Population Fragmented Nuclei (%),[2],25%
same,Population Healthy Nuclei (%),[2],39%
same,Population Hoechst High Intensity Objects (%),[2],4%
same,Population Membrane Permeable-Phenotype (%),[2],9%
same,Population Mitochondria Different-Phenotype (%),[2],11%
same,Population Mitotic Cells (%),[2],59%
same,Population Normal (%),[2],95%
same,Population Pyknosed Nuclei (%),[2],34%
same,Population Tubulin-Different-Phenotype (%),[2],50%
same,Total Cell Count,[2],134
same,Population Apoptotic (%),[3],19%
same,Population Fragmented Nuclei (%),[3],15%
same,Population Healthy Nuclei (%),[3],69%
same,Population Hoechst High Intensity Objects (%),[3],2%
same,Population Membrane Permeable-Phenotype (%),[3],2%
same,Population Mitochondria Different-Phenotype (%),[3],7%
same,Population Mitotic Cells (%),[3],80%
same,Population Normal (%),[3],97%
same,Population Pyknosed Nuclei (%),[3],15%
same,Population Tubulin-Different-Phenotype (%),[3],42%
same,Total Cell Count,[3],140
same,Population Apoptotic (%),[4],21%
same,Population Fragmented Nuclei (%),[4],26%
same,Population Healthy Nuclei (%),[4],59%
same,Population Membrane Permeable-Phenotype (%),[4],13%
same,Population Mitochondria Different-Phenotype (%),[4],4%
same,Population Mitotic Cells (%),[4],78%
same,Population Pyknosed Nuclei (%),[4],13%
same,Population Tubulin-Different-Phenotype (%),[4],32%
same,Total Cell Count,[4],105
same,Population Apoptotic (%),[5],54%
same,Population Fragmented Nuclei (%),[5],21%
same,Population Healthy Nuclei (%),[5],61%
same,Population Hoechst High Intensity Objects (%),[5],0%
same,Population Membrane Permeable-Phenotype (%),[5],0%
same,Population Mitochondria Different-Phenotype (%),[5],3%
same,Population Mitotic Cells (%),[5],45%
same,Population Normal (%),[5],99%
same,Population Pyknosed Nuclei (%),[5],16%
same,Population Tubulin-Different-Phenotype (%),[5],13%
same,Total Cell Count,[5],134
same,Population Apoptotic (%),[6],45%
same,Population Fragmented Nuclei (%),[6],25%
same,Population Healthy Nuclei (%),[6],47%
same,Population Hoechst High Intensity Objects (%),[6],5%
same,Population Membrane Permeable-Phenotype (%),[6],8%
same,Population Mitochondria Different-Phenotype (%),[6],8%
same,Population Mitotic Cells (%),[6],54%
same,Population Normal (%),[6],94%
same,Population Pyknosed Nuclei (%),[6],26%
same,Population Tubulin-Different-Phenotype (%),[6],50%
same,Total Cell Count,[6],137
same,Population Apoptotic (%),[7],47%
same,Population Fragmented Nuclei (%),[7],15%
same,Population Healthy Nuclei (%),[7],67%
same,Population Hoechst High Intensity Objects (%),[7],2%
same,Population Membrane Permeable-Phenotype (%),[7],1%
same,Population Mitochondria Different-Phenotype (%),[7],5%
same,Population Mitotic Cells (%),[7],52%
same,Population Normal (%),[7],97%
same,Population Pyknosed Nuclei (%),[7],17%
same,Population Tubulin-Different-Phenotype (%),[7],29%
same,Total Cell Count,[7],138
same,Population Apoptotic (%),[8],23%
same,Population Fragmented Nuclei (%),[8],27%
same,Population Healthy Nuclei (%),[8],59%
same,Population Hoechst High Intensity Objects (%),[8],3%
same,Population Membrane Permeable-Phenotype (%),[8],5%
same,Population Mitochondria Different-Phenotype (%),[8],3%
same,Population Mitotic Cells (%),[8],76%
same,Population Normal (%),[8],96%
same,Population Pyknosed Nuclei (%),[8],12%
same,Population Tubulin-Different-Phenotype (%),[8],33%
same,Total Cell Count,[8],105
same,Population Apoptotic (%),[9],75%
same,Population Fragmented Nuclei (%),[9],15%
same,Population Healthy Nuclei (%),[9],72%
same,Population Hoechst High Intensity Objects (%),[9],5%
same,Population Membrane Permeable-Phenotype (%),[9],2%
same,Population Mitochondria Different-Phenotype (%),[9],3%
same,Population Mitotic Cells (%),[9],25%
same,Population Normal (%),[9],94%
same,Population Pyknosed Nuclei (%),[9],12%
same,Population Tubulin-Different-Phenotype (%),[9],24%
same,Total Cell Count,[9],134
same,Population Apoptotic (%),[10],39%
same,Population Fragmented Nuclei (%),[10],27%
same,Population Healthy Nuclei (%),[10],55%
same,Population Hoechst High Intensity Objects (%),[10],8%
same,Population Membrane Permeable-Phenotype (%),[10],9%
same,Population Mitochondria Different-Phenotype (%),[10],5%
same,Population Mitotic Cells (%),[10],60%
same,Population Normal (%),[10],91%
same,Population Pyknosed Nuclei (%),[10],16%
same,Population Tubulin-Different-Phenotype (%),[10],46%
same,Total Cell Count,[10],149
same,Population Apoptotic (%),[11],80%
same,Population Fragmented Nuclei (%),[11],19%
same,Population Healthy Nuclei (%),[11],70%
same,Population Hoechst High Intensity Objects (%),[11],3%
same,Population Membrane Permeable-Phenotype (%),[11],0%
same,Population Mitochondria Different-Phenotype (%),[11],3%
same,Population Mitotic Cells (%),[11],20%
same,Population Normal (%),[11],96%
same,Population Pyknosed Nuclei (%),[11],10%
same,Population Tubulin-Different-Phenotype (%),[11],34%
same,Total Cell Count,[11],147
same,Population Apoptotic (%),[12],54%
same,Population Fragmented Nuclei (%),[12],34%
same,Population Healthy Nuclei (%),[12],54%
same,Population Hoechst High Intensity Objects (%),[12],4%
same,Population Membrane Permeable-Phenotype (%),[12],3%
same,Population Mitotic Cells (%),[12],45%
same,Population Normal (%),[12],95%
same,Population Tubulin-Different-Phenotype (%),[12],50%
same,Total Cell Count,[12],111
